Diaph act CS: counter-screen for diaphorase-based assays: diaphorase activators and chemical reducers. Diaphorase/resazurin coupled assay, resorufin fluorescence, 16 min; stronger effect = higher value; 1 = vehicle wells, 0 = NADH-free wells. AID 1229. actives 0.005% (n = 190,000). activation factor at 20 µM;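 active = diaphorase activity raised at least twofold by the compound at 20 µM; inactive = activation factor below 2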
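Material: Purified diaphorase enzyme from Clostridium kluyveri | Buffer or medium: 50 mM HEPES pH 7.4 with 4.542 mM MgCl2, 0.005% Tween 20 | Times: 16 min enzyme reaction, ambient temperature | Signal: Red resorufin fluorescence at 544/590 nm excitation/emission | Measure: Increased resorufin signal from activators or reducing compounds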
PfG6PD inh: PfG6PD (Plasmodium falciparum) enzyme inhibition | PfGluPho enzyme, NADPH resazurin-diaphorase fluorescence | inhibition, % at 20 µM | actives 0.78% (n = 350,000);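 active = inhibition reaching at least a set limit at 20 µM in the primary screen, cut at about 59% in these data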
Diaph inh CS: diaphorase inhibition or chemical oxidation counter-screen | diaphorase resazurin-to-resorufin fluorescence, NADH, 16 min; bacterial (C. kluyveri) enzyme, not human | inhibition, % at 20 µM | actives 0.69% (n = 190,000);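 active = primary screen inhibition at 20 µM above a set limit, cut at about 50% in these data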
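Test system: diaphorase enzyme from Clostridium kluyveri; amount: diaphorase at 0.14 U/mL in enzyme working solution; detection: fluorescence of resorufin formed from resazurin, Ex 544/Em 590 nm; times: reaction incubation of 16 min at room temperature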
G6PDH CS: L. mesenteroides G6PDH inhibition counter-screen; AID 1020; inhibition, % at 5 µM; Purified L. mesenteroides G6PDH, diaphorase/resazurin coupled fluorescence, 45 min; actives 0.12% (n = 200,000); in the data active = inhibition above about 50%
HKDC1 inhibitor: blocks human hexokinase HKDC1 activity. recombinant HKDC1, G6PDH/diaphorase resazurin coupled fluorescence. Q2TB90. actives 0.16% (n = 340,000). inhibition, % at 20 µM;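 active = inhibition above about 35% when tested at 20 µM, limit read from the data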
Target sequence (Q2TB90 whole entry, looked up): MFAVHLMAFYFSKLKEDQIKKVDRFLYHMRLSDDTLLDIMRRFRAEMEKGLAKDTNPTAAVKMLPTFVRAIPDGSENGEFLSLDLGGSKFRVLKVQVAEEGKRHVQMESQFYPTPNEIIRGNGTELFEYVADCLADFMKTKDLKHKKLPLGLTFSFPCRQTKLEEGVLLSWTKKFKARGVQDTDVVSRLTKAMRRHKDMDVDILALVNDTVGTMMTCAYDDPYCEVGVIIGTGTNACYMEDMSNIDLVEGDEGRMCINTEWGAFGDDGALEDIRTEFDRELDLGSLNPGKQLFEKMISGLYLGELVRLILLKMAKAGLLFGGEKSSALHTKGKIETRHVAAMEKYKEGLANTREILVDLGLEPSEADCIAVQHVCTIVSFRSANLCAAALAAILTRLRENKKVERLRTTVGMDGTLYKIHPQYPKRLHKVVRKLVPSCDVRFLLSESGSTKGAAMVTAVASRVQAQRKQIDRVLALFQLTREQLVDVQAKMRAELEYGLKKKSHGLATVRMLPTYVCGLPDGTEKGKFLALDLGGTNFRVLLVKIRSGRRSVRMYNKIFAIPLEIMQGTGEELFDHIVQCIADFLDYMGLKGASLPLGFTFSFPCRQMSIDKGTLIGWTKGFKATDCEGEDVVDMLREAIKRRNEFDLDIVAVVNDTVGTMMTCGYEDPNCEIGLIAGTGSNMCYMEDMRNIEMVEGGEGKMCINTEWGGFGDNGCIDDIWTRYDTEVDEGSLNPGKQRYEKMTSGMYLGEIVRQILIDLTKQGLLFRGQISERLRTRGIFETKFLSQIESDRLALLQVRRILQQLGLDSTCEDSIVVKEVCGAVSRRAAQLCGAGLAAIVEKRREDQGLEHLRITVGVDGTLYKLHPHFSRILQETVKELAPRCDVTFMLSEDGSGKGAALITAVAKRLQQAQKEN
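Material: recombinant HKDC1 hexokinase; Amount: HKDC1 at 5 µg/mL; Medium: Tris pH 8.0 buffer with MgCl2, Tween-20, BSA, BME; Schedule: 90 min reaction incubation at room temperature, dark; Technique: coupled resazurin fluorescence, excitation 525 nm, emission 613 nm.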
Hits are given with their value; . = inactive; / = not tested or not shown. This is a sample that favours compounds with a hit; in the whole collection about 1.3% have one here.

SMILES | Diaph act CS | PfG6PD inh | Diaph inh CS | G6PDH CS | HKDC1 inhibitor
O=C(CSc1nc(-c2ccc(F)cc2)cs1)NCCN1C(=O)CSC1=O | . | . | . | . | .
Cc1ccccc1OCC(=O)Nc1ccc2c(c1)OCO2 | . | . | . | . | .
O=C1NC(=O)/C(=C/c2cccc3ccccc23)S1 | / | . | / | / | .
O=C(CCC1COc2ccccc2O1)NCc1ccccc1 (centres undefined) | . | . | . | . | .
O=C1NC(=O)/C(=C\c2ccc(O)cc2O)S1 | . | . | 82 | . | .
O=C(O)c1ccc(Nc2nc(-c3cc4ccccc4oc3=O)cs2)cc1O | . | . | 88 | . | .
COCCNC(=O)c1ccc2c(c1)ncn2-c1ccc(F)c(F)c1 | . | . | . | . | .
Cc1ccc(NNC(N)=S)cc1Cl | / | . | / | / | .
CCC(=O)N1CCNC(=O)C1CC(=O)Nc1ccc(C)c(Cl)c1 (centres undefined) | . | . | . | . | .
Cc1cc(=O)oc2c(C)cc(C(C)(C)C)cc12 | / | . | / | / | .
O=C(c1cccs1)N1CCc2c([nH]c3ccccc23)C1c1ccccn1 (centres undefined) | . | . | 50 | . | .
O=C(CCS(=O)(=O)c1ccccc1)Nc1nc(-c2cccs2)cs1 | . | . | . | 50 | .
CN1CCc2cc3c(c4c2[C@H]1[C@H](O)c1ccccc1-4)OCO3 | . | . | . | 58 | .
Cc1nc(SCC(=O)N2CCOCC2)c2c3c(sc2n1)CCC3 | / | . | / | / | .
Cc1coc2c1C(=O)C(=O)c1c-2ccc2c(C)cccc12 | / | 64 | / | / | .
CN=c1scc(-c2ccc(F)cc2)n1/N=C/c1ccc(O)c(O)c1 | . | . | 50 | . | .
FC(F)Oc1ccc(NC(=S)NCc2ccccc2)cc1 | . | . | . | . | .
Cc1ccc(C(NC(=O)C(C)C)c2cc([N+](=O)[O-])c3cccnc3c2O)cc1 (centres undefined) | . | . | . | 53 | .
Cc1cc(O)c(C=O)c2c1C(=O)Oc1c(CO)c(O)c3c(c1O2)C(O)OC3=O (centres undefined) | . | . | 75 | . | 37
S=c1[nH]cc(-c2ccccc2)[nH]1 | / | . | / | / | .
CCN(C(=O)Nc1cccc(Cl)c1)c1ccccc1 | / | . | / | / | .
O=C1Nc2ccccc2N2CCCC12 (centres undefined) | . | / | 60 | . | /
Cc1c(/C=N/Nc2ccc(F)cc2)c(O)n(C)c(=O)c1C#N | . | . | 56 | . | .
CCOC(=O)c1c(NC(=O)C2C3CCC(O3)C2C(=O)O)sc2c1CCC(CC)C2 (centres undefined) | . | . | 55 | . | .
Oc1cc2c(cc1C(c1ccc(Cl)c(Cl)c1)N1CCCC1)OCO2 (centres undefined) | . | 62 | . | . | .
SMILES | Diaph act CS | PfG6PD inh | Diaph inh CS | G6PDH CS | HKDC1 inhibitor
Nc1ccc(-c2nc3ccc([N+](=O)[O-])cc3[nH]2)cc1 | . | . | . | . | .
CCCCCOc1ccc(/C=c2\sc3nc(=O)c(-c4ccccc4)nn3c2=O)cc1OC | . | . | . | . | .
CCCCCCCCCCCCCCCCn1cc[n+](C)c1 | 3.2 | . | . | . | .
COc1ccc(CCNC(=O)COC(=O)c2ccc(C)s2)cc1 | / | . | / | / | .
Cc1cc(-c2ccco2)c(C#N)c2nc3ccccc3n12 | . | . | 72 | . | .
CCN1C/C(=C\c2cccc([N+](=O)[O-])c2)C(=O)/C(=C/c2cccc([N+](=O)[O-])c2)C1 | . | . | . | . | 43
CCOC(=O)C1(C)NC(c2cccc(C)c2)C2C(=O)N(c3ccccc3)C(=O)C21 (centres undefined) | / | . | / | / | .
COc1cc(C(=O)NC(=S)NNC(=O)c2cnccn2)cc(OC)c1OC | . | . | 51 | . | .
NC(=O)c1ccc(NC(=O)COC(=O)c2cc3ccccc3cc2O)cc1 | / | . | / | / | .
CC(C)=C[C@@H]1C[C@H](C)[C@H]2CC[C@H](C)c3c(O)c(O)c(C)c1c32 | / | 79 | / | / | .
CSc1sc(C(=O)O)c2c1C(=O)CC(C)(C)C2 | / | . | / | / | .
COc1cccc(Oc2ccc(C(F)(F)F)cc2NC(=O)CCc2nc3ccccc3c(=O)[nH]2)c1 | / | . | / | / | .
Cc1ccc(-c2nnc(SCC(=O)Nc3cccnc3Cl)n2N)cc1 | / | . | / | / | .
Cn1cnc(S(=O)(=O)Nc2cc(C(F)(F)F)ccc2N2CCOCC2)c1 | / | . | / | / | .
COc1cccc(-c2nn(C)c3sc(C(=O)NCc4ccc5c(c4)OCO5)cc23)c1 | . | . | . | . | .
NC(=O)c1nsc(C(=O)N(c2cccc(F)c2)C(C(=O)NC2CCCC2)c2ccco2)c1N (centres undefined) | / | . | / | / | .
NC(=O)c1ccc(=O)n(Cc2ccc(Cl)cc2Cl)c1 | / | . | / | / | .
CC12CCC(C/C1=N\N=C1\NC(=O)/C(=C\c3cccc(Br)c3)S1)C2(C)C (centres undefined) | . | . | . | . | .
Cc1ccn2cc(-c3cnoc3C)nc2c1 | . | . | . | . | .
O=C(CNC(=O)c1ccco1)OCc1ccccc1Cl | / | . | / | / | .
CCOC(=O)CC(NS(=O)(=O)Cc1ccccc1)c1ccc(C)cc1 (centres undefined) | . | . | . | . | .
Cc1ccc(S(C)(=O)=NC(=O)NC(=O)c2c(Cl)cccc2Cl)cc1 (centres undefined) | / | . | / | / | .
N#Cc1cc(Cl)c(N2CCOCC2)cc1C#N | . | . | . | . | .
N#CC(C#N)=C1C=CC=CN1/C(=C\c1ccco1)C(=O)c1ccc(Br)cc1 | . | 59 | . | . | .
COc1ccc2[nH]c(=O)c(C(c3nnnn3CC3CCCO3)N3CCc4ccccc4C3)cc2c1 (centres undefined) | . | . | 52 | . | .
SMILES | Diaph act CS | PfG6PD inh | Diaph inh CS | G6PDH CS | HKDC1 inhibitor
COc1ccccc1C(NC(C)=O)c1cc(Cl)c2cccnc2c1O (centres undefined) | / | . | / | / | .
CC1=CC(C)(C)Nc2ccc(OC(=O)C(Cc3ccccc3)N3C(=O)c4ccccc4C3=O)cc21 (centres undefined) | . | . | . | . | .
O=c1[nH]c(CN2CCN(c3ccccc3O)CC2)nc2scc(-c3ccccc3Cl)c12 | / | . | / | / | .
O=C(CNc1ccc2c(c1)OCO2)N/N=C\c1cn(Cc2ccc(F)cc2)c2ccccc12 | . | / | . | . | /
Cc1cc(Cl)ccc1OCCNC(=S)NC(=O)c1cccnc1 | / | . | / | / | .
C#Cc1ccc([C@@H]2C=C(C(=O)N3CCN(Cc4ccc5c(c4)OCO5)CC3)O[C@H](OCCCCO)C2)cc1 | . | . | 53 | . | .
CCC(=O)NC(c1cccs1)c1ccc2cccnc2c1O (centres undefined) | . | . | 58 | . | .
